# ChEMBL document CHEMBL4765374, “8-Alkynyl-3-nitroimidazopyridines display potent antitrypanosomal activity against both T. b. brucei and cruzi” (Eur J Med Chem, 2020)
# Assays:
# [1] = Cytotoxicity against human HepG2 cells assessed as reduction in cell viability after 72 hrs by MTT assay; format: cell-based
# Leishmania donovani [2] = experiment: Antileishmanial activity against Leishmania donovani MHOM/IN/00/DEVI promastigotes assessed as inhibition of metabolic activity measured after 72 hrs by MTT assay; format: functional, organism-based
# In short: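 L. donovani MHOM/IN/00/DEVI promastigotes grown in Schneider's medium with 20% FCS at 27 °C. Log-phase parasites at 10⁶/mL were exposed in duplicate to serial compound concentrations in DMSO (final <0.5%) for 72 h at 27 °C. MTT was added for 4 h and absorbance read at 570 nm. EC50 from non-linear regression, mean of at least three independent experiments.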
# [3] = Solubility of the compound in aqueous medium at highest dose; format: physicochemical; conditions: buffer
# [4] = tested on: Trypanosoma brucei brucei; experiment: […] activity against Trypanosoma brucei brucei AnTat 1.9 measured after 74 hrs by Alamar blue assay; format: functional, organism-based; conditions: AnTat 1.9, 74 h
# In short: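 Bloodstream T. b. brucei AnTat 1.9 grown at 37 °C, 5% CO₂ in MEM with Earle's salts plus mercaptoethanol, L-cysteine, bathocuproine sulfate and 20% heat-inactivated horse serum. Seeded at 2000 parasites/100 µL and exposed in duplicate to compounds in DMSO for 69 h. Alamar Blue then added for 5 h, fluorescence read at ex 530/em 590 nm. EC50 by nonlinear regression from three independent experiments.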
# [5] = Selectivity index, ratio of CC50 for human HepG2 cells to EC50 for Trypanosoma brucei brucei AnTat 1.9; format: toxicity; conditions: read-out: Selectivity Index
# [6] = Selectivity index, ratio of CC50 for cytotoxicity against human HepG2 cells to EC50 for antileishmanial activity against Leishmania donovani MHOM/IN/00/DEVI promastigotes; format: toxicity, cell-based; conditions: read-out: Selectivity Index
# Leishmania donovani [7] = experiment: Antileishmanial activity against wild type Leishmania donovani BOB (MHOM/SD/62/1S-CL2D) promastigotes incubated for 72 hrs by resazurin dye based assay; format: functional, organism-based
# In short: (§1)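 Clonal L. donovani LdBOB promastigotes grown at 26 °C in modified M199; NTR1- and NTR2-overexpressing lines maintained with nourseothricin (100 µg/mL). Triplicate 10 mL cultures seeded at 5×10^4 parasites/mL with drug for 72 h; 200 µL aliquots then given 50 µM resazurin, fluorescence (ex 528/em 590 nm) after 4 h more. EC50 from slope-factor equation; experiments repeated at least twice, mean plus standard deviation.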
# [8] = tested on: Trypanosoma brucei brucei; experiment: Antitrypanosomal activity against bloodstream form of wild type Trypanosoma brucei brucei S427 trypomastigotes incubated for 72 hrs; format: functional, organism-based; conditions: S427, 72 h
# In short: (§2)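 Bloodstream-form T. brucei 'single marker' S427 cultured at 37 °C in HMI9-T with 2.5 µg/mL G418. The NTR1-overexpressing line was kept with 2.5 µg/mL phleomycin and induced with 1 µg/mL tetracycline 48 h before testing. Triplicate cultures seeded at 1×10^5 cells/mL with inhibitor. Cell densities counted after 72 h. EC50 from slope-factor equation.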
# Leishmania donovani [9] = experiment: Antileishmanial activity against Leishmania donovani BOB (MHOM/SD/62/1S-CL2D) promastigotes overexpressing NTR1 incubated for 72 hrs by resazurin dye based assay; format: functional, organism-based; in short: as §1
# Leishmania donovani [10] = experiment: Antileishmanial activity against Leishmania donovani BOB (MHOM/SD/62/1S-CL2D) promastigotes overexpressing NTR2 incubated for 72 hrs by resazurin dye based assay; format: functional, organism-based; in short: as §1
# [11] = tested on: Trypanosoma brucei brucei; experiment: Antitrypanosomal activity against bloodstream form of Trypanosoma brucei brucei S427 trypomastigotes overexpressing NTR incubated for 72 hrs; format: functional, organism-based; conditions: S427, 72 h; in short: as §2
# THP-1 = experiment: Cytotoxicity against human THP-1 cells assessed as reduction in cell viability after 72 hrs by MTT assay; format: functional
# In short: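 THP-1 cells at 5×10⁴ cells/mL in complete RPMI were exposed in duplicate to compounds in DMSO (final <0.5%) for 72 h at 37 °C. MTT at 0.5 mg/mL for 2 h, formazan dissolved in DMSO, absorbance read at 570 nm with 630 nm reference. CC50 from the dose-response curve, mean of three independent experiments.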
SMILES,CC50 at 72 h [1],EC50 (Leishmania donovani [2]),solubility [3],EC50 [4],selectivity ratio [5],selectivity ratio [6],also measured
O=[N+]([O-])c1c(CS(=O)(=O)c2ccccc2)nc2c(Br)cc(Br)cn12,> 31000 nM,1800 nM,Insoluble,2900 nM,–,–,–
O=[N+]([O-])c1c(CS(=O)(=O)c2ccccc2)nc2c(-c3ccncc3)cc(Cl)cn12,> 50000 nM,1200 nM,–,250 nM,–,–,–
O=[N+]([O-])c1c(CS(=O)(=O)c2ccccc2)nc2c(Sc3ccc(Cl)cc3)cc(Cl)cn12,–,1000 nM,–,1300 nM,> 76.9,–,–
COc1cccc(C#Cc2cc(Cl)cn3c([N+](=O)[O-])c(CS(=O)(=O)c4ccccc4)nc23)c1,> 3900 nM,–,Insoluble,–,–,–,–
CC(O)C#Cc1cc(Cl)cn2c([N+](=O)[O-])c(CS(=O)(=O)c3ccccc3)nc12 (configuration not stated),44200 nM,4700 nM,–,40 nM,1100,9.4,–
COc1ccc(C#Cc2cc(Cl)cn3c([N+](=O)[O-])c(CS(=O)(=O)c4ccccc4)nc23)cc1,> 3900 nM,–,Insoluble,–,–,–,–
CCC(O)CC#Cc1cc(Cl)cn2c([N+](=O)[O-])c(CS(=O)(=O)c3ccccc3)nc12 (configuration not stated),> 62500 nM,1600 nM,Insoluble,40 nM,> 1560,> 39.1,EC50 (Leishmania donovani [7]): 7300 nM; EC50 [8]: 200 nM; EC50 (Leishmania donovani [9]): 400 nM; EC50 (Leishmania donovani [10]): 8500 nM; EC50 [11]: 66.3 nM
O=[N+]([O-])c1c(CS(=O)(=O)c2ccccc2)nc2c(C#Cc3ccc(CO)cc3)cc(Cl)cn12,> 15600 nM,1600 nM,Insoluble,160 nM,> 97.5,> 9.8,–
O=[N+]([O-])c1c(CS(=O)(=O)c2ccccc2)nc2c(C#CCOc3ccccc3)cc(Cl)cn12,8400 nM,1300 nM,–,160 nM,52.5,6.5,–
O=[N+]([O-])c1c(CS(=O)(=O)c2ccccc2)nc2c(C#Cc3ccccc3)cc(Cl)cn12,> 3900 nM,–,Insoluble,–,–,–,–
O=[N+]([O-])c1c(CS(=O)(=O)c2ccccc2)nc2c(C#Cc3cccs3)cc(Cl)cn12,> 3900 nM,–,Insoluble,–,–,–,–
O=[N+]([O-])c1c(CS(=O)(=O)c2ccccc2)nc2c(C#Cc3cccc(F)c3)cc(Cl)cn12,> 3900 nM,–,Insoluble,–,–,–,–
O=[N+]([O-])c1c(CS(=O)(=O)c2ccccc2)nc2c(C#CCO)cc(Cl)cn12,10100 nM,3900 nM,–,120 nM,84.2,2.6,–
CC(O)(C#Cc1cc(Cl)cn2c([N+](=O)[O-])c(CS(=O)(=O)c3ccccc3)nc12)c1ccccc1 (configuration not stated),18800 nM,1000 nM,–,130 nM,> 145,18.8,–
O=[N+]([O-])c1c(CS(=O)(=O)c2ccccc2)nc2c(C#CC3(O)CCCCC3)cc(Cl)cn12,> 25000 nM,1000 nM,Insoluble,100 nM,> 250,> 25,–
O=[N+]([O-])c1c(CS(=O)(=O)c2ccccc2)nc2c(C#Cc3ccccc3F)cc(Cl)cn12,> 3900 nM,–,Insoluble,–,–,–,–
O=[N+]([O-])c1c(CS(=O)(=O)c2ccccc2)nc2c(C#CC3(O)CCCC3)cc(Cl)cn12,> 31300 nM,1700 nM,Insoluble,100 nM,> 313,> 18.4,–
COc1ccccc1C#Cc1cc(Cl)cn2c([N+](=O)[O-])c(CS(=O)(=O)c3ccccc3)nc12,> 3900 nM,–,Insoluble,–,–,–,–
Nc1c(CS(=O)(=O)c2ccccc2)nc2c(C#CCCO)cc(Cl)cn12,> 62500 nM,> 62500 nM,Insoluble,6800 nM,> 9.2,–,–
O=[N+]([O-])c1c(CS(=O)(=O)c2ccccc2)nc2c(C#Cc3ccc(F)cc3)cc(Cl)cn12,> 3900 nM,–,Insoluble,–,–,–,–
CC(C)(O)C#Cc1cc(Cl)cn2c([N+](=O)[O-])c(CS(=O)(=O)c3ccccc3)nc12,> 62500 nM,3000 nM,Insoluble,120 nM,> 521,> 20.8,–
Nc1ccc(C#Cc2cc(Cl)cn3c([N+](=O)[O-])c(CS(=O)(=O)c4ccccc4)nc23)cc1,> 3900 nM,–,Insoluble,–,–,–,–
O=[N+]([O-])c1c(CS(=O)(=O)c2ccccc2)nc2c(C#Cc3cccnc3)cc(Cl)cn12,> 3900 nM,–,Insoluble,–,–,–,–
O=C(Cn1ccnc1[N+](=O)[O-])NCc1ccccc1 [BENZNIDAZOLE],–,–,–,–,–,–,CC50 (THP-1): > 200000 nM
COc1cccc2c1C(=O)c1c(O)c3c(c(O)c1C2=O)C[C@@](O)(C(=O)CO)C[C@@H]3O[C@H]1C[C@H](N)[C@H](O)[C@H](C)O1 [DOXORUBICIN],–,–,–,–,–,–,CC50 (THP-1): 700 nM
NCCCC(N)(C(=O)O)C(F)F (configuration not stated) [EFLORNITHINE],> 100000 nM,–,–,–,> 7.5,–,–
CSc1ccc(OCc2ncc([N+](=O)[O-])n2C)cc1 [FEXINIDAZOLE],–,1200 nM,–,600 nM,–,–,CC50 (THP-1): > 200000 nM
CCCCCCCCCCCCCCCCOP(=O)([O-])OCC[N+](C)(C)C [MILTEFOSINE],–,–,–,–,–,–,CC50 (THP-1): 35000 nM
CC1CS(=O)(=O)CCN1/N=C/c1ccc([N+](=O)[O-])o1 (configuration not stated) [NIFURTIMOX],45200 nM,–,–,2600 nM,17.4,–,–
Cc1ccc(C(=O)Nc2ccc(S(=O)(=O)O)c3cc(S(=O)(=O)O)cc(S(=O)(=O)O)c23)cc1NC(=O)c1cccc(NC(=O)Nc2cccc(C(=O)Nc3cc(C(=O)Nc4ccc(S(=O)(=O)O)c5cc(S(=O)(=O)O)cc(S(=O)(=O)O)c45)ccc3C)c2)c1 [SURAMIN],> 100000 nM,–,–,–,–,–,–
